In publication PMC4603714 (Drug Design, Development and Therapy, 2015):
Where two headings read alike, the source gives them in different places.

Tests used:
[1] = system: HDAC (HeLa cell nuclear extract); experiment: In vitro HDAC inhibition fluorescence assay; format: biochemical, human; settings: read-out: HeLa cell nuclear extract IC50, substrate Boc-Lys(acetyl)-AMC, mean of three experiments
Outline: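 HeLa nuclear extract preincubated with test compound at several concentrations, 10 min at 37°C. Boc-Lys(acetyl)-AMC then added and incubated 30 min at 37°C. Reaction stopped with developer containing trypsin and trichostatin A. Fluorescence read 20 min later (ex 390/em 460 nm). Inhibition calculated relative to control wells. IC50 obtained by regression of concentration against inhibition ratio.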

U937 cells = experiment: In vitro antiproliferative assay; format: cell-based; settings: Homo sapiens, U-937, 48 h, read-out: U937 IC50
Outline: (§1)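 Cells kept in RPMI-1640 with 10% FBS at 37°C, 5% CO2. Passaged into plates the day before dosing and grown at least 4 h before test compound was added. Exposure was 48 h, then 0.5% MTT for 4 h. Formazan was dissolved in DMSO for 15 min and absorbance read at 570 nm. Inhibition was taken relative to control wells, and IC50 was obtained by regression of concentration versus inhibition ratio.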

[2] = system: HDAC (HeLa cell nuclear extract); settings: read-out: HeLa cell nuclear extract IC50; HDAC inhibition; ref Zhang et al.[8]; cited from earlier work
KG-1 cells = experiment: In vitro antiproliferative assay; format: cell-based; settings: Homo sapiens, KG-1, 48 h, read-out: KG-1 IC50
Outline: as §1

HCT116 cells = experiment: In vitro antiproliferative assay; format: cell-based; settings: Homo sapiens, HCT-116, 48 h, read-out: HCT116 IC50
Outline: as §1

U266 cells = experiment: In vitro antiproliferative assay; format: cell-based; settings: Homo sapiens, U-266, 48 h, read-out: U266 IC50
Outline: as §1

H7402 cells = experiment: In vitro antiproliferative assay; format: cell-based; settings: Homo sapiens, H7402, 48 h, read-out: H7402 IC50
Outline: as §1

HeLa cells = experiment: In vitro antiproliferative assay; format: cell-based; settings: Homo sapiens, 48 h, read-out: HeLa IC50
Outline: as §1

U937 xenograft = experiment: In vivo antitumor assay in U937 xenograft model; parameters: species or system male athymic nude mice (BALB/c-nu)
Outline: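 U937 cells were injected subcutaneously into the right flank of male BALB/c-nu mice aged 5–6 weeks. After about 10 days, at roughly 100 mm3, mice were randomized six per group. Dosing was oral, 100 mg/kg daily for 12 days, with controls given an equal volume of PBS. Calipers were used every 3 days, V = ab2/2, and RTV = Vt/V0. Body weight was tracked. Tumors were weighed and organs inspected at necropsy. Analysis used a two-tailed t-test, P<0.05.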

[3] = U937 xenograft mice, 100 mg/kg once a day orally for 12 days

In the case of O=C(Nc1ccccc1F)N[C@H](C(=O)Nc1ccc(C(=O)NO)cc1)c1ccccc1 [Compound 7d, (S)-4-(2-(3-(2-Fluorophenyl)ureido)-2-phenylacetamido)-N-hydroxybenzamide], the IC50 [1] is reported as 76.1 nM.
Compound Cc1ccc(NC(=O)N[C@H](C(=O)Nc2ccc(C(=O)NO)cc2)c2ccccc2)cc1 [Compound 7g, (S)-N-Hydroxy-4-(2-phenyl-2-(3-(p-tolyl)ureido)acetamido)benzamide] has an IC50 (U937 cells) of 3100 nM and an IC50 [1] of 2.7 nM.
O=C(Nc1ccccc1Cl)N[C@H](C(=O)Nc1ccc(C(=O)NO)cc1)c1ccccc1 [Compound 7c, (S)-4-(2-(3-(2-Chlorophenyl)ureido)-2-phenylacetamido)-N-hydroxybenzamide] showed an IC50 (U937 cells) of 4400 nM and an IC50 [1] of 2.3 nM.
O=C(Nc1ccccc1Br)N[C@H](C(=O)Nc1ccc(C(=O)NO)cc1)c1ccccc1 [Compound 7e, (S)-4-(2-(3-(2-Bromophenyl)ureido)-2-phenylacetamido)-N-hydroxybenzamide] showed an IC50 (U937 cells) of 2000 nM and an IC50 [1] of 4.1 nM.
Work on O=C(/C=C/c1ccc(NC(=O)[C@@H](NC(=O)Nc2ccccc2F)c2ccccc2)cc1)NO [Compound 16b, (S, E)-3-(4-(2-(3-(2-Fluorophenyl)ureido)-2-phenylacetamido)phenyl)-N-hydroxyacrylamide] yielded an IC50 [1] of 215 nM.
In the case of O=C(CCCCCCC(=O)Nc1ccccc1)NO [SAHA, suberoylanilide hydroxamic acid], the IC50 [2] is given as 146 nM.
O=C(NO)c1ccc(NC(=O)[C@@H](NC(=O)c2cnccn2)c2ccccc2)cc1 [Compound 8e, (S)-N-(2-((4-(Hydroxycarbamoyl)phenyl)amino)-2-oxo-1-phenylethyl)pyrazine-2-carboxamide] showed an IC50 [1] of 353 nM.
In the case of CCc1cccc(CC)c1NC(=O)N[C@H](C(=O)Nc1ccc(C(=O)NO)cc1)c1ccccc1 [Compound 7j, (S)-4-(2-(3-(2,6-Diethylphenyl)ureido)-2-phenylacetamido)-N-hydroxybenzamide], the IC50 [1] is reported as 178 nM.
Cc1ccccc1NC(=O)N[C@H](C(=O)Nc1ccc(/C=C/C(=O)NO)cc1)c1ccccc1 [Compound 16d, (S, E)-N-Hydroxy-3-(4-(2-phenyl-2-(3-(o-tolyl)ureido)acetamido)phenyl)acrylamide] gave an IC50 [1] of 811 nM.
Compound O=C(NO)c1ccc(NC(=O)[C@@H](NC(=O)c2cc3ccccc3[nH]2)c2ccccc2)cc1 [Compound 8d, (S)-N-(2-((4-(Hydroxycarbamoyl)phenyl)amino)-2-oxo-1-phenylethyl)-1H-indole-2-carboxamide] has an IC50 (U937 cells) of 8900 nM and an IC50 [1] of 53 nM.
In the case of O=C(NO)c1ccc(NC(=O)[C@@H](NCc2ccc(O)cc2)c2ccccc2)cc1 [Compound 9f, (S)-N-Hydroxy-4-(2-((4-hydroxybenzyl)amino)-2-phenylacetamido)benzamide], the IC50 (KG-1 cells) is reported as 2500 nM, the IC50 (U937 cells) is reported as 980 nM and the IC50 (HCT116 cells) is reported as 3000 nM. For the same compound, the IC50 [1] was 50.3 nM, the IC50 (U266 cells) was 3300 nM and the IC50 (H7402 cells) was 12400 nM. The IC50 (HeLa cells) was 6800 nM.
For Cc1cc(C)cc(NC(=O)N[C@H](C(=O)Nc2ccc(C(=O)NO)cc2)c2ccccc2)c1 [Compound 7i, (S)-4-(2-(3-(3,5-Dimethylphenyl)ureido)-2-phenylacetamido)-N-hydroxybenzamide], the IC50 (U937 cells) was 5700 nM and the IC50 [1] was 15 nM.
With O=C(NO)c1ccc(NC(=O)[C@@H](NC(=O)c2ccc3cc[nH]c3c2)c2ccccc2)cc1 [Compound 8c, (S)-N-(2-((4-(Hydroxycarbamoyl)phenyl)amino)-2-oxo-1-phenylethyl)-1H-indole-6-carboxamide] the IC50 (U937 cells) was 9800 nM and the IC50 [1] was 107 nM.
For O=C(Nc1cccc(Cl)c1)N[C@H](C(=O)Nc1ccc(C(=O)NO)cc1)c1ccccc1 [Compound 7b, (S)-4-(2-(3-(3-Chlorophenyl)ureido)-2-phenylacetamido)-N-hydroxybenzamide], the IC50 (U937 cells) was 2900 nM and the IC50 [1] was 12.6 nM.
Work on O=C(Nc1cccc2ccccc12)N[C@H](C(=O)Nc1ccc(C(=O)NO)cc1)c1ccccc1 [Compound 7k, (S)-N-Hydroxy-4-(2-(3-(naphthalen-1-yl)ureido)-2-phenylacetamido)benzamide] yielded an IC50 [1] of 124 nM.
For O=C(NO)c1ccc(NC(=O)[C@@H](NCc2ccccc2Br)c2ccccc2)cc1 [Compound 9c, (S)-4-(2-((2-Bromobenzyl)amino)-2-phenylacetamido)-N-hydroxybenzamide], the IC50 (KG-1 cells) was 1500 nM, the IC50 (U937 cells) was 840 nM and the IC50 (HCT116 cells) was 2300 nM. It also gave an IC50 [1] of 12.8 nM, an IC50 (U266 cells) of 2100 nM and an IC50 (H7402 cells) of 7100 nM. It also gave an IC50 (HeLa cells) of 15000 nM.
Compound COc1cccc(NC(=O)N[C@H](C(=O)Nc2ccc(C(=O)NO)cc2)c2ccccc2)c1 [Compound 7a, (S)-N-Hydroxy-4-(2-(3-(3-methoxyphenyl)ureido)-2-phenylacetamido)benzamide] has an IC50 (U937 cells) of 6100 nM and an IC50 [1] of 13.3 nM.
With O=C(NO)c1ccc(NC(=O)[C@@H](NCc2ccccc2Cl)c2ccccc2)cc1 [Compound 9b, (S)-4-(2-((2-Chlorobenzyl)amino)-2-phenylacetamido)-N-hydroxybenzamide] the IC50 (KG-1 cells) was 3400 nM, the IC50 (U937 cells) was 1100 nM and the IC50 (HCT116 cells) was 5500 nM. The IC50 [1] was 56.1 nM, the IC50 (U266 cells) was 2400 nM and the IC50 (H7402 cells) was 4200 nM. It also gave an IC50 (HeLa cells) of 6000 nM.
Work on O=C(NO)c1ccc(NC(=O)[C@@H](NCc2ccc(Cl)cc2)c2ccccc2)cc1 [Compound 9e, (S)-4-(2-((4-Chlorobenzyl)amino)-2-phenylacetamido)-N-hydroxybenzamide] yielded an IC50 (KG-1 cells) of 2000 nM, an IC50 (U937 cells) of 950 nM and an IC50 (HCT116 cells) of 3000 nM. It also gave an IC50 [1] of 13.8 nM, an IC50 (U266 cells) of 3000 nM and an IC50 (H7402 cells) of 9600 nM. For the same compound, the IC50 (HeLa cells) was 15600 nM.
COc1cc(CN[C@H](C(=O)Nc2ccc(C(=O)NO)cc2)c2ccccc2)ccc1O [Compound 9g, (S)-N-Hydroxy-4-(2-((4-hydroxy-3-methoxybenzyl)amino)-2-phenylacetamido)benzamide] gave an IC50 (KG-1 cells) of 5600 nM, an IC50 (U937 cells) of 2000 nM and an IC50 (HCT116 cells) of 6200 nM. It also gave an IC50 [1] of 72 nM, an IC50 (U266 cells) of 4300 nM and an IC50 (H7402 cells) of 200 nM. The IC50 (HeLa cells) was 200 nM.
O=C(Nc1ccc(Cl)cc1Cl)N[C@H](C(=O)Nc1ccc(C(=O)NO)cc1)c1ccccc1 [Compound 7h, (S)-4-(2-(3-(2,4-Dichlorophenyl)ureido)-2-phenylacetamido)-N-hydroxybenzamide] gave an IC50 (U937 cells) of 5100 nM and an IC50 [1] of 1.2 nM.
O=C(/C=C/c1ccc(NC(=O)[C@@H](NC(=O)Nc2ccccc2Br)c2ccccc2)cc1)NO [Compound 16c, (S, E)-3-(4-(2-(3-(2-Bromophenyl)ureido)-2-phenylacetamido)phenyl)-N-hydroxyacrylamide] showed an IC50 [1] of 91.7 nM.
O=C(NO)c1ccc(NC(=O)[C@@H](NC(=O)c2ccc3nccnc3c2)c2ccccc2)cc1 [Compound 8b, (S)-N-(2-((4-(Hydroxycarbamoyl)phenyl)amino)-2-oxo-1-phenylethyl)quinoxaline-6-carboxamide] showed an IC50 (U937 cells) of 10500 nM and an IC50 [1] of 163 nM.
In the case of COc1cccc(CN[C@H](C(=O)Nc2ccc(C(=O)NO)cc2)c2ccccc2)c1 [Compound 9d, (S)-N-Hydroxy-4-(2-((3-methoxybenzyl)amino)-2-phenylacetamido)benzamide], the IC50 (KG-1 cells) is reported as 900 nM, the IC50 (U937 cells) is reported as 530 nM and the IC50 (HCT116 cells) is reported as 1300 nM. The “Relative increment ratio (T/C)” value (U937 xenograft; U937 xenograft in nude mice, 100 mg/kg once a day orally for 12 days) was 43%, the Body weight loss (U937 xenograft; [3]) was “no significant body weight loss” and the “Toxic signs in macroscopic analysis of liver and spleen” value (U937 xenograft; [3]) was “no evident toxic signs”. The Oral antitumor activity (U937 xenograft; U937 xenograft, 100 mg/kg po, tumor growth curve and final tumor tissue size) was “comparable with SAHA”, the IC50 [1] was 70 nM and the IC50 (U266 cells) was 980 nM. The IC50 (H7402 cells) was 3500 nM and the IC50 (HeLa cells) was 5400 nM.
For O=C(/C=C/c1ccc(NC(=O)[C@@H](NC(=O)Nc2ccccc2Cl)c2ccccc2)cc1)NO [Compound 16a, (S, E)-3-(4-(2-(3-(2-Chlorophenyl)ureido)-2-phenylacetamido)phenyl)-N-hydroxyacrylamide], the IC50 [1] was 128 nM.
Compound COc1ccccc1CN[C@H](C(=O)Nc1ccc(C(=O)NO)cc1)c1ccccc1 [Compound 9a, (S)-N-Hydroxy-4-(2-((2-methoxybenzyl)amino)-2-phenylacetamido)benzamide] has an IC50 (KG-1 cells) of 1100 nM, an IC50 (U937 cells) of 750 nM and an IC50 (HCT116 cells) of 1400 nM. For the same compound, the IC50 [1] was 105 nM, the IC50 (U266 cells) was 1500 nM and the IC50 (H7402 cells) was 4100 nM. The IC50 (HeLa cells) was 8000 nM.
Compound O=C(NO)c1ccc(NC(=O)[C@@H](NC(=O)c2ccc3ncccc3c2)c2ccccc2)cc1 [Compound 8a, (S)-N-(2-((4-(Hydroxycarbamoyl)phenyl)amino)-2-oxo-1-phenylethyl)quinoline-6-carboxamide] has an IC50 (U937 cells) of 10500 nM and an IC50 [1] of 168 nM.
Work on Cc1ccccc1NC(=O)N[C@H](C(=O)Nc1ccc(C(=O)NO)cc1)c1ccccc1 [Compound 7f, (S)-N-Hydroxy-4-(2-phenyl-2-(3-(o-tolyl)ureido)acetamido)benzamide] yielded an IC50 [1] of 6.3 nM.
